Assay results taken from ChEMBL document CHEMBL1143869, “Amide bond direction modulates G-quadruplex recognition and telomerase inhibition by 2,6 and 2,7 bis-substituted anthracenedione derivatives” (Bioorg Med Chem, 2008).

How the values were obtained:
[1] = Inhibition of human telomerase in JR8 cells by TRAP assay; type: cell-based
Summary of the method: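 Modified TRAP assay. Telomerase source was supernatant of JR8 cell lysate (13000 rpm, 30 min, 4 °C). The 50 µl reaction held 50 µM dNTPs, 0.2 µg labelled TS, 0.1 µg ACX return primer, 500 ng protein extract, 2 U Taq and a TSNT internal control with NT primer, with or without drug at increasing concentrations. Telomerase was inactivated at 85 °C for 5 min. PCR ran 25 cycles (94/65/72 °C, 30 s each). Products were resolved on a 2% agarose gel and stained with ethidium bromide.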

Homo sapiens [2] = species: Homo sapiens; test: Binding affinity to human telomeric G-quadraflex assessed as thermal stability at 1 uM by FRET assay
Summary of the method: (§1)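 Human telomeric (GGGTTA)4 oligonucleotide labelled with fluorescein at the 5'-end and MethylRed quencher at the 3'-end, folded into an intramolecular G-quadruplex in 50 mM potassium phosphate buffer, pH 7.4. Fluorescence melting was run on a Roche Light Cycler (excitation 488 nm, emission 520 nm) without and with ligand. Stabilisation was taken as the increase in melting temperature.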

Homo sapiens [3] = species: Homo sapiens; test: Binding affinity to human telomeric G-quadraflex assessed as thermal stability at 10 uM by FRET assay; summary of the method: as §1

SMILES | EC50 [1] [µM] | ΔTm (Homo sapiens [2]) [°C] | ΔTm (Homo sapiens [3]) [°C]
NCCNC(=O)c1ccc2c(c1)C(=O)c1ccc(C(=O)NCCN)cc1C2=O | 5.2 | 2 | 10
NCCNC(=O)c1ccc2c(c1)C(=O)c1cc(C(=O)NCCN)ccc1C2=O | 14.5 | 3.3 | 12.9
O=C(CCN1CCCC1)Nc1ccc2c(c1)C(=O)c1ccc(NC(=O)CCN3CCCC3)cc1C2=O | 2.5 | 5.9 | 19.2
O=C(NCCN1CCCC1)c1ccc2c(c1)C(=O)c1ccc(C(=O)NCCN3CCCC3)cc1C2=O | 10.4 | 1.8 | 10.8

More lines, now with the values ahead:

EC50 [1] [µM] | ΔTm (Homo sapiens [2]) [°C] | ΔTm (Homo sapiens [3]) [°C] | SMILES
1.2 | 9.1 | 18.1 | NCCC(=O)Nc1ccc2c(c1)C(=O)c1ccc(NC(=O)CCN)cc1C2=O
1.2 | 11.3 | 27.3 | NCCC(=O)Nc1ccc2c(c1)C(=O)c1cc(NC(=O)CCN)ccc1C2=O
